Assay outcomes (PubChem)
Rad51 HR inh = human RAD51 strand exchange inhibitors, primary screen, biochemical, fluorescence; DNA repair protein RAD51 homolog 1 (Homo sapiens), Q06609; inhibition, % at 10 µM; 200,000 tested, 0.085% active; hRad51 DNA strand exchange, fluorescence dequenching;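 active = inhibition above 40% at the single screening dose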;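 note: 0% = DMSO control wells and 100% = blanks with heterologous ssDNA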
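Material: human Rad51–ssDNA filaments; Probe or stimulus: labelled 47-mer dsDNA for strand exchange; Doses: single 10 µM dose; Incubation: 37 °C 15-min filament assembly, 30-min compound preincubation, 15-min exchange; Technique: FRET fluorescence dequenching, excitation 485 nm, emission 520 nm; Measure: Fluorescence-based percent inhibition, control- and blank-normalised; Benchmarks: plate control and blank wells.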
PMI activator = activators of human PMI, primary screen, biochemical, fluorescence intensity, near-Km mannose 6-phosphate; AID 1214, 2008; activation factor at 20 µM; 190,000 tested, 0.005% active; Mannose-6-phosphate isomerase (Homo sapiens), P34949; purified human PMI, coupled resazurin fluorescence, 20 min; active compounds read high; 1 = vehicle control, 0 substrate-free wells;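 active = activation factor of 2 or more at 20 µM, relative to plate controls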
Target sequence (P34949 whole entry, looked up): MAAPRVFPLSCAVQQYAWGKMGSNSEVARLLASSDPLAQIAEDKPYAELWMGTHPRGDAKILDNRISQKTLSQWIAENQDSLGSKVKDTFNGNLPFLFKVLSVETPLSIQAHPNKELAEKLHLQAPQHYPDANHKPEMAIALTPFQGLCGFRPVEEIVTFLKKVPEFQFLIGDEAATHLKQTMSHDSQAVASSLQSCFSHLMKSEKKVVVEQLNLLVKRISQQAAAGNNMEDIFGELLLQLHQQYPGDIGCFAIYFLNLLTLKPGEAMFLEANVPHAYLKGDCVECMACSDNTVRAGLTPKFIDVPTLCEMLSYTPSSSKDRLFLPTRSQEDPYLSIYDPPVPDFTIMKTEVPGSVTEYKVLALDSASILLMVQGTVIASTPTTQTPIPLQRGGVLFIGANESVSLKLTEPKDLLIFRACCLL
WT yeast gro inh = growth inhibition of WT strain, primary screen, mitochondrial fusion inhibitor project, WT and mutant strains, chemical genetic | inhibition, % at 10 µM | mitochondrial fusion phenotypic screen | 190,000 tested, 2.1% active; in the data active = inhibition above about 58%; tested in S. cerevisiae
Lmaj promast = Leishmania major promastigote growth inhibition, primary screen; Leishmania major promastigotes, resazurin fluorescence viability; inhibition, % at 10 µM; 200,000 tested, 9% active; AID 1063, 2008; in the data active = inhibition above about 50%;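 note: promastigotes grown with compound for 44 hours at 28 °C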
PMI act hi M6P = human PMI activators, high substrate, primary screen, biochemical, fluorescence intensity, near-saturating mannose 6-phosphate | Mannose-6-phosphate isomerase (Homo sapiens), P34949 | 190,000 tested, 0.34% active | activation factor at 20 µM | AID 1216, 2008 | coupled PMI enzyme assay, resazurin fluorescence, 20 min; active compounds read high; 1 = untreated enzyme, 0 = substrate-free blank;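 active = activation factor of 2 or more at 20 µM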
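Test system: human PMI in coupled enzyme assay; Input: PMI at 15 ng/mL final; Medium: HEPES buffer, pH 7.4; Schedule: 20 min incubation at room temperature; Technique: resorufin fluorescence at Ex 544/Em 590 nm; Compound: 20 µM single dose; Probe or stimulus: Near-saturating mannose-6-phosphate, 1.0 mM.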
Calpain2 inh = inhibitors of pig calpain II, primary screen, biochemical, fluorogenic peptide substrate, 1536-well; purified calpain II, 30 min; inhibition, % at 16 µM; 220,000 tested, 0.37% active; AID 1236, 2008;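 active = inhibition above about 50%, limit read from the data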
* marks the source's active call; other numbers are inactive results; i = inactive; . = not tested or not shown. Most compounds without a hit are left out; they make up all but 9.8% or so of the library.

SMILES	Rad51 HR inh	PMI activator	WT yeast gro inh	Lmaj promast	PMI act hi M6P	Calpain2 inh
CCOC(=O)C1=C(O)/C(=C\c2cc(C)n(-c3ccc(F)cc3)c2C)N=C1C	-8	1.5	-6	26	1.6	1
COc1ccc(CN2CCN(C(=O)c3ccco3)CC2)cc1OC	8	1.1	-9	-4	1.1	-1
CCCCc1n(CC(=O)c2ccc(Cl)cc2)c2ccccc2[n+]1C	6	1.1	0	36	1	-12
CCOc1cc(CNC(CC)CO)ccc1OCC(=O)Nc1cccc(C(F)(F)F)c1 (stereo not drawn)	7	1	1	82*	1	13
CC(=O)Nc1nc(NC(=O)/C=C/c2ccccc2)n(-c2ccccc2)n1	-7	1.3	4	95*	1.3	23
O=[N+]([O-])c1ccc(OCC(O)CN2CCN(c3ccccc3F)CC2)cc1 (stereo not drawn)	-1	1	-14	-1	1	57*
Cc1cc2oc(=O)cc(CN3CCCc4ccccc43)c2cc1C	-26	1.1	7	99*	2.3*	-24
CC(C)(C)c1cnnn1-c1ccc(C(=O)CCl)cc1	-13	1	-2	69*	1.2	-7
Cc1ccc(S(=O)(=O)CCC(=O)NCCN2C(=O)S/C(=C\c3ccccc3)C2=O)cc1	1	0.9	7	8	1	-11
NC(=O)c1ccc(-n2nnnc2SCC(=O)Nc2ccccc2-c2ccccc2)cc1	-3	0.8	-12	4	0.8	65*
CCOc1ccccc1NC(=O)c1cccc(NC(=O)c2ccco2)c1	-10	1.1	12	100*	1.1	-11
CC(=O)N1N=C(c2ccc(C)cc2)OC1c1ccc(C)cc1 (stereo not drawn)	0	0.9	18	-7	0.9	-139
O=C(/C=C/c1ccc(Br)cc1)c1ccc(NC(=O)c2ccco2)cc1	.	1	29	88*	1.1	-58
COc1ccc2oc(=O)c(C(=O)Nc3ccccc3O)cc2c1	.	.	.	.	.	-13
CCCCOC(=O)C1=C(C)Nc2ncnn2C1c1ccc(OC)c(OC)c1 (stereo not drawn)	1	0.9	0	75*	0.9	-43
COc1ccc2nc(N=Nc3c(O)ccc4ccccc34)sc2c1	-31	1.1	12	99*	0.8	-32
Cc1nn(-c2ccccc2Cl)c(Cl)c1/C=N/Nc1nc2ccccc2s1	0	1.1	10	59*	1	14
Cc1ccc(-n2c(C)cc(-c3csc(N)n3)c2C)cc1	-25	1.4	18	67*	1.5	-7
CCN(CC)S(=O)(=O)c1ccc(N2CCOCC2)c(NS(=O)(=O)c2cc(C(C)(C)C)ccc2C)c1	-6	0.8	-7	93*	0.9	2
Cc1ccc(CNS(=O)(=O)c2ccc(C(F)(F)F)cc2)n1C	-11	.	.	.	.	-12
O=C(/C=C/NNC(=O)c1ccccc1)c1ccc([N+](=O)[O-])cc1	6	0.9	5	79*	1	-26
COCCNC(=S)Nc1ccc2[nH]c(=O)[nH]c2c1	5	1.3	-2	3	1.4	1
CC(C)C(=O)Nc1nnc(SCC(=O)NCc2cccs2)s1	.	1	77*	-7	1.1	-5
Cc1ccc(SCCNC(=O)/C=C/c2ccccc2Cl)cc1	-1	0.9	2	2	1	20
CCCCCC(=O)Nc1cccc(-c2nc3ncccc3o2)c1	-2	0.9	3	67*	0.8	-88
SMILES	Rad51 HR inh	PMI activator	WT yeast gro inh	Lmaj promast	PMI act hi M6P	Calpain2 inh
CCOC(=O)c1c(-c2ccc(OC)cc2)csc1NC(=O)C1CCCO1 (stereo not drawn)	0	0.5	19	52*	0.8	-17
COc1ccc(NC(=O)c2cc3ccc4c5ccccc5[nH]c4c3cc2O)cc1	4	.	.	.	.	3
COC(=O)[C@@]1(Cc2ccc(F)cc2)[C@H]2c3cc(C(=O)N(C)C)n(CCc4ccccn4)c3C[C@H]2CN1C(=O)c1ccccc1	6	1	-5	91*	1.1	-56
CCOC(=O)C1CCC(CNCc2ccccc2C)CC1 (stereo not drawn)	3	1	-22	95*	1	-21
Cc1ccc(OCC(=O)NC2CCS(=O)(=O)C2)cc1 (stereo not drawn)	-1	0.9	-15	0	1	1
Cc1ccc(/C=N/NS(=O)(=O)c2ccccc2)o1	.	1	13	0	0.9	26
CCOC(=O)c1c(C)[nH]c(N=Nc2ccc(C)cc2)c1C	-3	0.9	7	-2	1	-12
Cc1onc(-c2ccccc2Cl)c1C(=O)NCCCN1CCOCC1	2	1.1	-14	53*	1.1	-3
COc1ccc(C2N(S(=O)(=O)c3ccc(C)cc3)CCN2S(=O)(=O)c2ccc(C)cc2)cc1	8	1	9	66*	1	5
COc1ccc(CN(CCC(c2ccccc2)C2CCOC(C)(C)C2)C(C)=O)cc1 (stereo not drawn)	6	0.9	16	83*	0.9	11
COc1ccc(-c2cnnn2-c2ccc(NC(=O)c3ccc(S(=O)(=O)N4CCCCC4)cc3)cc2)cc1OC	8	1	-8	96*	1	-52
O=C1Cc2ccccc2Sc2cc(OCCCN3CCCCC3)ccc21	1	0.8	16	100*	0.5	-61
CCN(CC(O)CON=C1c2ccccc2-c2ccccc21)S(=O)(=O)c1ccc(C)cc1 (stereo not drawn)	-1	0.8	22	100*	0.9	13
COC(=O)/C(=C(/F)Sc1cc(C)c(O)c(C)c1)C(F)(F)F	8	0.9	94*	-7	0.9	3
CCc1ccccc1N(CC)C(=O)CCc1nc(-c2ccc(C)cc2)no1	4	1	72*	20	1	36
COc1ccc(C(=O)N/C(=C/c2cccs2)C(=O)NN)cc1OC	.	.	.	.	.	-299
